Compound activity as filed in PubChem BioAssay.
FGF22 binding: binders of human FGF22 protein, primary screen, FGF22 synaptogenesis inhibitor project, biophysical, thermal shift, single point. recombinant FGF22 thermal shift, SYPRO orange fluorescence; percent of sucrose octasulfate shift, DMSO zero. Fibroblast growth factor 22 (Homo sapiens), Q9HCT0. AID 651658, 2012. 1.5% of 340,000 active. activity (Tm shift, normalised), % at 9.99 µM;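 active = mean Tm shift, scaled 0 neutral to 100 positive control, at about 1.3% or above, every replicate too, limit read from the data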
UCH37 inh: inhibitors of human UCH37 deubiquitinase, primary screen, biochemical, Ub-AMC cleavage, fluorescence. Ubiquitin carboxyl-terminal hydrolase isozyme L5 (Homo sapiens), Q9Y5K5. purified proteasome/UCH37. inhibition, % (no concentration beside the values). 0.33% of 330,000 active. AID 588478, 2011;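 active = mean inhibition over replicate wells above about 20%, limit read from the data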;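 note: 0% = compound-free wells with enzyme and 100% = wells lacking proteasome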
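Signal – fluorescence, ex 355 nm, em 460 nm · System – Proteasome-bound UCH37 · Input – 0.15 nM proteasome as dispensed · Timing – 30 min preincubation with enzyme, 25 min cleavage at room temperature · Read-out basis – percent inhibition of cleavage signal versus uninhibited and no-proteasome wells · Medium – Tris-HCl pH 7.4 with ATP-MgCl2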
NSD2 HMT inh: NSD2 histone methyltransferase inhibitors, primary screen, biochemical, AlphaScreen, single concentration, set 2; NSD2 peptide methylation, 120 min; inhibition, % at 12.5 µM; 0.54% of 310,000 active; AID 743445, 2014; in the data active = inhibition above about 50%
Target sequence (O96028 whole entry, looked up): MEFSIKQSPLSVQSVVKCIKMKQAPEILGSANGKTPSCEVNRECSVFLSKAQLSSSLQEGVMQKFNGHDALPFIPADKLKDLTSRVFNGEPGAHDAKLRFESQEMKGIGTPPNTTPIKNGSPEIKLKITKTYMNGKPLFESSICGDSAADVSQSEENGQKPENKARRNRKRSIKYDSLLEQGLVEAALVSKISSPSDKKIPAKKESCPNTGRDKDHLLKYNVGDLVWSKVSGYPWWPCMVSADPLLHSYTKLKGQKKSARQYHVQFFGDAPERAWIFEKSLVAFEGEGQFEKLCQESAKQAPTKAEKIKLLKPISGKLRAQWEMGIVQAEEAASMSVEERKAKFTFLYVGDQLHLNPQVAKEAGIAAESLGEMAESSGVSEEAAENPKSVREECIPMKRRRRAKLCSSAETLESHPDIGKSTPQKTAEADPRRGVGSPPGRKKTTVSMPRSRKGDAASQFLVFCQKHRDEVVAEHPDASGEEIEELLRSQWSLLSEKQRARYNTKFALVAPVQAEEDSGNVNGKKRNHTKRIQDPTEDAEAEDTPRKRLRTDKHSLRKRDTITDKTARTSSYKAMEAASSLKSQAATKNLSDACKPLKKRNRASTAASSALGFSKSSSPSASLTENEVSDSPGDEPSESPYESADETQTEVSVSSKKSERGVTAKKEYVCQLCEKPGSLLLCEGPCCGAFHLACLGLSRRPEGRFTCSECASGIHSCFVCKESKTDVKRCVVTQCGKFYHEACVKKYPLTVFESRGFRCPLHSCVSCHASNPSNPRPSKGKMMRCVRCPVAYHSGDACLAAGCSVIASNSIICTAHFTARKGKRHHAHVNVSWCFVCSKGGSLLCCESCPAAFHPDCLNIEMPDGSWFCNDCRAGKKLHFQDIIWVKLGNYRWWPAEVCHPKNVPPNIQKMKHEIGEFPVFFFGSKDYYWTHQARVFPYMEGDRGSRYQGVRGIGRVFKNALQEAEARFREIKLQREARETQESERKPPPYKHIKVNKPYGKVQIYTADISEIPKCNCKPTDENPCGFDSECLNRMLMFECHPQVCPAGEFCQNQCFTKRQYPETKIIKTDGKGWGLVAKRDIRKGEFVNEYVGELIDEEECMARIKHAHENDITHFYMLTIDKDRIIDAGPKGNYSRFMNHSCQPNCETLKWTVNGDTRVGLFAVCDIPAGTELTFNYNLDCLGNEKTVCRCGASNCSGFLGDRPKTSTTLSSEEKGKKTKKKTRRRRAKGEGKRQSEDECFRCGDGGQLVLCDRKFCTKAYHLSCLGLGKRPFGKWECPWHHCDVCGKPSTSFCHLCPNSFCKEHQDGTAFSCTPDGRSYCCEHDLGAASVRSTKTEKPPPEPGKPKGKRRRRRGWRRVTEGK
SIRT5 inh: SIRT5 desuccinylase inhibitors, primary screen, biochemical, fluorescence imaging, single point, set 5. NAD-dependent protein deacylase sirtuin-5, mitochondrial (Homo sapiens), Q9NXA8. inhibition, % at 15 µM. Purified SirT5, succinyl-peptide AMC, trypsin-coupled fluorescence. 1.1% of 330,000 active; in the data active = inhibition above about 15%
Casp6 inh: human caspase-6 inhibitors, primary screen, biochemical, VEID-R110 fluorescence, single point, set 2. inhibition, % at 12.5 µM. purified caspase-6, Z-VEID-R110 cleavage fluorescence. 0.53% of 350,000 active. P55212. AID 686996, 2013;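 active = mean inhibition across replicates at least about 35%, with every replicate also reaching that limit, limit read from the data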;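 note: 0% = median of neutral control wells and 100% = no fluorescence left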
Active calls of the source: *; nt = not tested or not shown. A selection: hits, their analogues and other compounds. The true share with any hit is near 2.6%.

SMILES	FGF22 binding	UCH37 inh	NSD2 HMT inh	SIRT5 inh	Casp6 inh
C[C@@H]1CN([C@H](C)CO)C(=O)c2cc(C#C[C@@H](C)O)cnc2O[C@@H]1CN(C)C(=O)c1ccccc1F	0	nt	nt	-3	-4
COc1ccc2cc3cc(C(=O)NCCCN4CCc5ccccc5C4)sc3nc2c1	0	-242	-1	19*	-1
O=C(Cc1ccccc1)NC1CCN(C(=O)c2ccc([N+](=O)[O-])cc2)CC1	0	3	2	-4	-2
CCC(=O)N1C[C@H](C)[C@H](OC)CN(C)C(=O)c2cc(NC(=O)c3ccccc3)ccc2OC[C@H]1C	1	nt	nt	0	nt
COc1ccccc1CN1C[C@@H](C)[C@@H](OC)CN(C)C(=O)c2ccc(NC(C)=O)cc2OC[C@H]1C	0	nt	nt	2	2
Cc1cccc(C)c1NC(=O)CN(C)C(=O)c1cccc(-n2cccc2)c1	0	3	-1	-2	15
CCCn1c(N)c(C(=O)CN2CCN(S(=O)(=O)c3cccc(Cl)c3)CC2)c(=O)[nH]c1=O	0	3	2	-4	41*
COc1ccc(C=NNC(=O)CNC(=O)c2ccc3c(c2)OCCO3)c(C(=O)O)c1OC	nt	1	nt	nt	nt
O=C(NC(=S)Nc1ccc(Br)c(Cl)c1)C1CC1	0	1	-2	0	-1
C[C@@H]1CCCCO[C@H](CN(C)C(=O)Nc2ccc(F)cc2)[C@@H](C)CN([C@H](C)CO)C(=O)c2cc(NC(=O)Nc3ccc(C(F)(F)F)cc3)ccc2O1	0	nt	nt	0	-1
Cc1cc(C)n2cc(CSc3ncn[nH]3)nc2n1	43*	-103	-2	-21	2
COc1ccc(CN(C)C[C@@H]2Oc3c(NS(=O)(=O)c4cn(C)cn4)cccc3C(=O)N([C@H](C)CO)C[C@H]2C)cc1	0	nt	nt	1	1
O=C(Nc1cccc(Br)c1)C1CCCC1	0	4	0	2	-2
C[C@H](CO)N1C[C@H](C)[C@H](CN(C)S(=O)(=O)c2cn(C)cn2)Oc2ccc(NS(=O)(=O)c3cccs3)cc2C1=O	0	nt	nt	15*	-1
CN1CCN(C(=O)c2ccc(-n3cccn3)nc2)CC1	43*	1	-2	2	-2
CCOC(=O)Cn1cc(C#N)c2cccc(CC)c21	0	-1	-1	24*	-1
COc1ccc(S(=O)(=O)N(C)C[C@@H]2Oc3ccc(NC(=O)Cc4ccccc4)cc3CC(=O)N([C@@H](C)CO)C[C@@H]2C)cc1	0	nt	nt	-1	0
O=C(C1=C[C@H](c2ccc3c(c2)Cc2ccccc2-3)C[C@H](OCCCCO)O1)N1CCCCC1	0	nt	nt	-2	2
Cc1ccccc1NS(=O)(=O)c1cc(C(=O)NCc2ccncc2)ccc1Cl	0	4	nt	-1	4
O=C(CCn1cnc2ccccc21)NN=Cc1ccc(O)cc1	nt	4	nt	nt	nt
Cc1ccc(NC(=S)N=C(N)Nc2nc(C)c3cc(C)ccc3n2)c(C)c1	nt	2	nt	nt	nt
C[C@@H]1CN([C@H](C)CO)S(=O)(=O)c2ccc(C#Cc3cccc(F)c3)cc2O[C@@H]1CN(C)C(=O)NC1CCCCC1	0	nt	nt	17*	-1
CC(C)c1cc(C(=O)NN=Cc2ccoc2)cs1	nt	6	nt	nt	nt
CC1=CCC(C(=O)O)C(C(=O)NC2CCCCC2)C1 (stereo not drawn)	0	1	5	-6	41*
O=C(C[C@@H]1C[C@@H]2c3cc(NC(=O)Nc4ccccc4)ccc3O[C@@H]2[C@H](CO)O1)NC1CCCC1	1	nt	nt	1	2
SMILES	FGF22 binding	UCH37 inh	NSD2 HMT inh	SIRT5 inh	Casp6 inh
COc1cc(C=NNC(=O)CCC(=O)NC2CCCCC2)ccc1C	nt	0	nt	nt	nt
CC(=O)N1C[C@H]2[C@@H](c3ccccc31)[C@H](CO)N2C(=O)c1ccc(F)cc1	0	nt	nt	0	3
CCCCNCCCOc1ccc(C)cc1Br	44*	5	19	-4	0
COc1ccc(C=Nc2ccc3[nH]ncc3c2)c(O)c1	43*	-11	-5	-1	2
CCOc1cccc(C(=O)NC2CCCCC2)c1	0	3	nt	22*	-2
C[C@H](NC(=O)C[C@H]1CC[C@H]2[C@@H](COC[C@H](O)CN2Cc2cc(F)ccc2F)O1)c1ccccc1	0	nt	nt	3	0
COc1ccc(C(=O)O)cc1S(N)(=O)=O	1	1	0	-3	-3
C=CCN1C(=O)/C(=C2/Sc3ccc(OC)cc3N2C)SC1=Nc1ccccc1	43*	-24	2	1	nt
Cc1c(C(C)C)c(=O)n(-c2ccc(S(=O)(=O)NCc3ccccc3)cc2)n1C	43*	2	-2	3	-4
CC1(C(=O)Nc2cccc(C(F)(F)F)c2)Cc2c(-c3cccc(C(F)(F)F)c3)ccnc2O1 (stereo not drawn)	1	nt	-1	21*	-1
CCOc1ccc(NC(=O)CSc2nnc(C3CC3)n2C)cc1	0	4	-1	-3	-2
COC(=O)c1cc[n+](CC(=O)c2ccccc2)cc1	nt	23*	-11	nt	nt
CC(=NNc1ccc(C(=O)O)cc1)c1ccc(O)c(O)c1O	nt	21*	nt	nt	nt
O=C(NN=Cc1cc(Cl)ccc1O)c1ccc(Br)cc1	nt	-5	nt	nt	nt
C[C@@H]1CN([C@@H](C)CO)C(=O)Cc2cc(NC(=O)CCCCCC(=O)Nc3ccccc3N)ccc2O[C@@H]1CN(C)Cc1ccc(Oc2ccccc2)cc1	0	nt	nt	26*	1
CN1C(=O)c2cc(NC(=O)c3cccs3)ccc2OC[C@@H]2O[C@H](CC(=O)N3CCOCC3)CC[C@H]21	0	nt	nt	3	4
CN1c2ccc(C3=CCCCC3)cc2[C@H]2[C@H](CCN2C(=O)C2CC2)[C@@H]1CO	nt	nt	nt	20*	10
COc1ccc(C=NNC(=S)Nc2ccc(F)cc2)cc1OC	65*	3	nt	nt	2
N#CCC(=O)Nc1ncc(Cc2ccccc2Cl)s1	0	nt	-1	15*	-4
N=c1c2c(-c3ccccc3)c(-c3ccccc3)n(Cc3ccccc3)c2ncn1CCCn1ccnc1	nt	24*	-1	nt	nt
CN(Cc1ccccn1)C(=O)C1CCC(=O)N(Cc2cccc(F)c2)C1 (stereo not drawn)	0	4	1	9	-1
Cc1ccc(C(=O)C2C(c3ccc(-c4ccccc4[N+](=O)[O-])o3)NC(=O)NC2(O)C(F)(F)F)cc1 (stereo not drawn)	nt	4	22	2	8
COc1ccc2c3c([nH]c2c1)[C@H](CO)N(C(=O)Nc1ccccc1F)CC31CN(C(=O)C2CC2)C1	0	nt	nt	nt	nt
OC(CN1CCN(Cc2ccc3c(c2)OCO3)CC1)c1c[nH]c2ccccc12 (stereo not drawn)	nt	nt	12	nt	nt
